Activity calls are given as the source filed them. The calls are words filed in the database; no cut-off is given here.
Assays:
[1] = Induction of apoptosis in human T24 cells assessed as caspase-8 upregulation after 24 hrs by qRT-PCR analysis; assay type: functional, cell-based; conditions: T-24
Procedure, shortened: (§1)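 T24 cells treated at […] for 24 h before RNA extraction. SYBR Green qRT-PCR with 500 nM primers: 2 min at 50 C, 10 min at 95 C, then 40 cycles of 15 s at 95 C and 1 min at 60 C. Expression by the ΔCt method against actin, normalized to untreated cells; run in triplicate.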

[2] = tested on: MGC-803; test: Cytotoxicity against human MGC803 cells after 2 days by MTT assay; assay type: functional, cell-based; conditions: MGC-803, 48 h
Procedure, shortened: (§2)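 Cells grown in medium with 10% heat-inactivated FBS at 37 C under 5% CO2. Compounds dissolved in medium with 1% DMSO; controls received 1% DMSO. After 2 days, MTT (10 mg/mL) added for 4 h, formazan dissolved in DMSO and absorbance read at 570/630 nm. Survival taken relative to negative control; IC50 by Bliss method (n = 5), at least three independent experiments.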

[3] = tested on: A549; test: Cytotoxicity against human A549 cells after 2 days by MTT assay; assay type: functional, cell-based; conditions: A549, 48 h; procedure, shortened: as §2
[4] = tested on: T-24; test: Induction of apoptosis in human T24 cells assessed as early apoptotic cells at 5 uM after 24 hrs by annexin-V-FITC/propidium iodide staining-based flow cytometry (reference value: 2.74%); assay type: functional
[5] = tested on: T-24; test: Induction of apoptosis in human T24 cells assessed as late apoptotic cells at 20 uM after 24 hrs by annexin-V-FITC/propidium iodide staining-based flow cytometry (reference value: 2.08%); assay type: functional
[6] = Cell cycle arrest in human T24 cells assessed as accumulation at G2 phase at 20 uM after 48 hrs by Rnase A/propidium iodide staining-based flow cytometry (reference value: 3.58%); assay type: functional; conditions: T-24
Procedure, shortened: (§3)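 T24 cells exposed to […] for 48 h, washed with ice-cold PBS, then fixed and permeabilized overnight in ice-cold 70% ethanol. RNase A (100 mg/mL) treatment at 37 C for 30 min, then PI staining (1 mg/mL) in the dark at 4 C for 30 min. Flow cytometry gave the percentage of cells in G1, S and G2 phase.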

[7] = tested on: T-24; test: Induction of apoptosis in human T24 cells assessed as condensed nuclei after 24 hrs by Hoechst 33258 staining-based fluorescence microscopic analysis relative to control; assay type: functional, cell-based
Procedure, shortened: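 T24 cells on cover slips treated at […] for 24 h; untreated cells as control. Fixed in 4% paraformaldehyde for 10 min, PBS washes, Hoechst 33258 for 5 min. Nuclei imaged by fluorescence microscopy, excitation 350 nm, emission 460 nm.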

[8] = Cell cycle arrest in human T24 cells assessed as reduction in Cyclin D1 level after 24 hrs by Western blotting analysis; assay type: functional, cell-based; conditions: T-24
Procedure, shortened: (§4)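 T24 cells treated at […] for 24 h and lysed in ice-cold RIPA buffer with protease inhibitors and NaF. Protein measured by Bradford; 30 micrograms per lane run on 12% SDS-PAGE and transferred to PVDF. Blocked 2 h at room temperature, primary antibody overnight at 4 C, HRP secondary (1:2000) 1 h, chemiluminescence detection.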

[9] = tested on: T-24; test: Induction of apoptosis in human T24 cells assessed as late apoptotic cells at 5 uM after 24 hrs by annexin-V-FITC/propidium iodide staining-based flow cytometry (reference value: 2.08%); assay type: functional
[10] = Induction of apoptosis in human T24 cells assessed as caspase-3 upregulation at IC50 after 24 hrs by qRT-PCR analysis relative to control; assay type: functional, cell-based; conditions: T-24
[11] = tested on: T-24; test: Induction of apoptosis in human T24 cells assessed as viable cells at 5 uM after 24 hrs by annexin-V-FITC/propidium iodide staining-based flow cytometry (reference value: 93.5%); assay type: functional; conditions: T-24, 24 h, read-out: Activity
[12] = Induction of apoptosis in human T24 cells assessed as caspase-3 upregulation after 24 hrs by qRT-PCR analysis; assay type: functional, cell-based; conditions: T-24; procedure, shortened: as §1
[13] = Cell cycle arrest in human T24 cells assessed as reduction in CDK4 level after 24 hrs by Western blotting analysis; assay type: functional, cell-based; conditions: T-24; procedure, shortened: as §4
[14] = Cell cycle arrest in human T24 cells assessed as accumulation at G1 phase at 5 uM after 48 hrs by Rnase A/propidium iodide staining-based flow cytometry (reference value: 34.43%); assay type: functional; conditions: T-24; procedure, shortened: as §3
[15] = Cell cycle arrest in human T24 cells assessed as accumulation at G2 phase at 5 uM after 48 hrs by Rnase A/propidium iodide staining-based flow cytometry (reference value: 3.58%); assay type: functional; conditions: T-24; procedure, shortened: as §3
[16] = tested on: T-24; test: Induction of apoptosis in human T24 cells assessed as increase in caspase-3 protein expression at 20 uM after 6 to 24 hrs by Western blotting analysis; assay type: functional, cell-based
[17] = Cell cycle arrest in human T24 cells assessed as accumulation at S phase at 5 uM after 48 hrs by Rnase A/propidium iodide staining-based flow cytometry (reference value: 62%); assay type: functional; conditions: T-24; procedure, shortened: as §3
[18] = tested on: T-24; test: Induction of apoptosis in human T24 cells assessed as necrotic cells at 20 uM after 24 hrs by annexin-V-FITC/propidium iodide staining-based flow cytometry (reference value: 1.66%); assay type: functional
[19] = Induction of apoptosis in human T24 cells assessed as caspase-9 upregulation at IC50 after 24 hrs by qRT-PCR analysis relative to control; assay type: functional, cell-based; conditions: T-24
[20] = Induction of apoptosis in human T24 cells assessed as cytC upregulation after 24 hrs by qRT-PCR analysis; assay type: functional, cell-based; conditions: T-24; procedure, shortened: as §1
[21] = Induction of apoptosis in human T24 cells assessed as tp53 upregulation after 24 hrs by qRT-PCR analysis; assay type: functional, cell-based; conditions: T-24
[22] = tested on: T-24; test: Induction of apoptosis in human T24 cells assessed as cell budding at 5 to 20 uM after 24 hrs by AO/EB staining-based fluorescence microscopic analysis relative to control; assay type: functional
[23] = Cell cycle arrest in human T24 cells assessed as alteration in cyclin A level at 5 to 20 uM after 24 hrs by Western blotting analysis; assay type: functional, cell-based; conditions: T-24
[24] = Cell cycle arrest in human T24 cells assessed as increase in p53 level after 24 hrs by Western blotting analysis; assay type: functional, cell-based; conditions: T-24; procedure, shortened: as §4
[25] = Cell cycle arrest in human T24 cells assessed as increase in p16 level after 24 hrs by Western blotting analysis; assay type: functional, cell-based; conditions: T-24; procedure, shortened: as §4
[26] = Induction of apoptosis in human T24 cells assessed as caspase-9 upregulation after 24 hrs by qRT-PCR analysis; assay type: functional, cell-based; conditions: T-24; procedure, shortened: as §1
[27] = Cell cycle arrest in human T24 cells assessed as accumulation at S phase at 10 uM after 48 hrs by Rnase A/propidium iodide staining-based flow cytometry (reference value: 62%); assay type: functional; conditions: T-24; procedure, shortened: as §3
[28] = Induction of apoptosis in human T24 cells assessed as AIF upregulation after 24 hrs by qRT-PCR analysis; assay type: functional, cell-based; conditions: T-24; procedure, shortened: as §1
[29] = tested on: T-24; test: Induction of apoptosis in human T24 cells assessed as loss of mitochondrial membrane potential at 5 to 20 uM after 24 hrs by JC-1 staining-based fluorescence microscopic analysis relative to control; assay type: functional, cell-based
Procedure, shortened: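 T24 cells exposed 24 h at 5, 10 and 20 µM, then given an equal volume of JC-1 staining solution at 37 °C for 20 min and rinsed twice with PBS. Monomer (green, 515–545 nm) and aggregate (red, 570–600 nm) emissions were viewed by fluorescence microscopy. Depolarization was read as a rise in the green/red ratio against untreated control.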

[30] = tested on: NCI-H460; test: Cytotoxicity against human NCI-H460 cells after 2 days by MTT assay; assay type: functional, cell-based; conditions: NCI-H460, 48 h; procedure, shortened: as §2

COc1ccc2c(c1)/C(=N\O)C(c1c[nH]c3ccc(OC)cc13)=N2
Activity [1]: Dose-dependent effect
IC50 [2]: 7.66 µM
IC50 [3]: 6.09 µM
Activity [4]: 6.89%
Activity [5]: 7.13%
Activity [6]: 4.67%
Activity [7]: Dose-dependent effect
Activity [8]: Dose-dependent effect
Activity [9]: 6.03%
fold change (FC) [10]: 24.8
viability at 5 µM [11]: 85.9%
Activity [12]: Dose-dependent effect
Activity [13]: Dose-dependent effect
Activity [14]: 45%
Activity [15]: 3.11%
Activity [16]: Active
Activity [17]: 51.9%
Activity [18]: 2.07%
fold change (FC) [19]: 27.1
Activity [20]: Dose-dependent effect
Activity [21]: Dose-dependent effect
Activity [22]: Active
Activity [23]: inactive
Activity [24]: Dose-dependent effect
Activity [25]: Dose-dependent effect
Activity [26]: Dose-dependent effect
Activity [27]: 37.5%
Activity [28]: Dose-dependent effect
Activity [29]: Active
IC50 [30]: 9.83 µM

Source: ChEMBL document CHEMBL3414514, “Synthesis and pharmacological evaluation of novel bisindole derivatives bearing oximes moiety: identification of novel proapoptotic agents” (Eur J Med Chem, 2015)
